Data as given in ChEMBL document CHEMBL1134600, “Synthesis and evaluation of cryptolepine analogues for their potential as new antimalarial agents” (J Med Chem, 2001).
Several values for one entry are separate records, joined by “and”; a condition that tells them apart may be missing. Identical values can stand only once.

What was measured:
Plasmodium falciparum [1] = assay: In vitro inhibitory activity against chloroquine-resistant Plasmodium falciparum K1; type: functional, organism-based
Outline: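 Early ring-stage parasites in human A+ erythrocytes, RPMI 1640 with A+ serum and glucose. Twofold serial dilutions in duplicate from DMSO stocks (final DMSO ≤0.5%), 2.5% hematocrit, 1% parasitemia. Incubated 48 h at 37 °C under 93% N2/3% O2/4% CO2. Growth read as parasite lactate dehydrogenase activity (APAD/NBT reagent, 15 min, OD 550 nm). IC50 by linear regression, at least three separate determinations.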

Plasmodium falciparum [2] = assay: In vitro inhibitory activity against chloroquine-sensitive Plasmodium falciparum HB3
MAC15A [3] = assay: Cytotoxicity against MAC15a cells when the drug is exposed for a time of 1 hr; type: functional, cell-based; conditions: Mus musculus
[4] = biological target: T1, Histidine-rich protein PFHRP-II (Plasmodium falciparum) (UniProt P05227); assay: Inhibition of beta-hematin formation; No; type: functional
T1 sequence (whole entry): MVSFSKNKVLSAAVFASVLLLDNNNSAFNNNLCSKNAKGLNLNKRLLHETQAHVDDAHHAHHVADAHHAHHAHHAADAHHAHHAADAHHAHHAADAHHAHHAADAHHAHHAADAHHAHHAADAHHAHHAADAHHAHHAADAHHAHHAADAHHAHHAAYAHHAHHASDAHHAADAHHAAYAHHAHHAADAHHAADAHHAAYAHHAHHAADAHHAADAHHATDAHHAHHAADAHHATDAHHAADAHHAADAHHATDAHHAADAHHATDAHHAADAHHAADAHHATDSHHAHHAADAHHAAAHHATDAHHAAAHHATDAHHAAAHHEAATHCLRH

[5] = biological target: T1, Histidine-rich protein PFHRP-II (Plasmodium falciparum); assay: Inhibition of beta-hematin formation; Yes; type: functional
Mus musculus = assay: Inhibitory activity against Plasmodium berghei (ANKA) in mice at a dose of 20 mg/kg for 4 days; type: functional; parameters: scale not given: the % may be the effect or the level left
Outline: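 Peters' 4-day suppressive test. Female BALB/c mice (18-20 g) were inoculated iv with 1 × 10⁷ P. berghei ANKA-infected erythrocytes. Drug was given ip in 0.2 mL daily for 4 consecutive days, 5 mice per group, with chloroquine diphosphate as positive control. Blood smears were taken on day 5. % suppression of parasitemia was calculated against untreated infected controls for each dose.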

DLD-1 [6] = assay: Cytotoxicity against DLD-1 cells when the drug is exposed for a time of 1 hr; type: functional, cell-based; conditions: Homo sapiens, DLD-1, 1 h
A549 [7] = assay: Cytotoxicity against A549 cells when the drug is exposed for a time of 1 hr; type: functional, cell-based; conditions: Homo sapiens, A549, 1 h
DLD-1 [8] = assay: Cytotoxicity against DLD-1 cells when the drug is exposed for a time of 96 hrS; type: functional, cell-based; conditions: Homo sapiens, DLD-1, 96 h
MAC15A [9] = assay: Cytotoxicity against MAC15a cells when the drug is exposed for a time of 96 hr; type: functional, cell-based; conditions: Mus musculus
A549 [10] = assay: Cytotoxicity against A549 cells when the drug is exposed for a time of 96 hrs; type: functional, cell-based; conditions: Homo sapiens, A549, 96 h

SMILES | IC50 (Plasmodium falciparum [1]) [µM] | IC50 (Plasmodium falciparum [2]) [µM] | IC50 (MAC15A [3]) [µM] | beta-hematin formation inhibition (yes/no) [5] | IC50 (DLD-1 [6]) [µM] | IC50 (A549 [7]) [µM] | other results
C[n+]1c2ccccc2c(Cl)c2[nH]c3ccccc3c21 | 0.24 | 1.67 | 30.5 | – | – | – | –
NC(=O)c1c2nc3ccccc3c-2[nH]c2ccccc12 | > 100 | – | – | – | – | – | inhibition [4]: No inhibition
C[n+]1c2ccccc2cc2[nH]c3ccc(Br)cc3c21.[I-] | 0.26 | 0.19 | 66.2 | Inhibition | – | – | –
C[n+]1c2ccccc2cc2[n-]c3c([N+](=O)[O-])cc([N+](=O)[O-])cc3c21 | 0.65 | 0.45 | 28.5 | Inhibition | > 100 | > 100 | Activity (Mus musculus): 20.3% and 30.2%
CCN(CC)CCCC(C)Nc1ccnc2cc(Cl)ccc12.O=P(O)(O)O.O=P(O)(O)O (centres undefined) [CHLOROQUINE PHOSPHATE] | – | – | – | Inhibition | – | – | –
C[n+]1c2ccccc2cc2[n-]c3c([N+](=O)[O-])cccc3c21 | 6.92 | 4.14 | > 100 | – | > 100 | > 100 | Activity (Mus musculus): 11.9% and 23.5%
C[n+]1c2ccc(Br)cc2cc2[nH]c3ccccc3c21.[I-] | 0.26 | 0.45 | > 100 | Inhibition | > 100 | > 100 | IC50 (DLD-1 [8]): 2.29 µM; IC50 (MAC15A [9]): 5.79 µM; IC50 (A549 [10]): 2.07 µM
C[n+]1c2ccccc2c(Cl)c2[nH]c3cc(Cl)ccc3c21 | 27 | – | 14.4 | – | – | – | –
CC(=O)Nc1ccc2[n-]c3cc4ccccc4[n+](C)c3c2c1 | 0.52 | 0.47 | > 100 | – | > 100 | > 100 | Activity (Mus musculus): 13.3% and 14.7%; IC50 (DLD-1 [8]): 20.4 µM; IC50 (MAC15A [9]): 15.5 µM; IC50 (A549 [10]): 5.04 µM
O=C(O)c1c2nc3ccccc3c-2[nH]c2ccccc12 | > 100 | – | – | – | – | – | inhibition [4]: No inhibition
C[n+]1c2ccccc2cc2[nH]c3ccccc3c21 [CRYPTOLEPTINE IODIDE] | 0.44 | – | 67.2 | – | 93 | 61.4 | IC50 (DLD-1 [8]): 1.44 µM; IC50 (MAC15A [9]): 9.65 µM; inhibition [5]: Inhibition; IC50 (A549 [10]): 0.55 µM
C[n+]1c2ccc(Br)cc2c(Cl)c2[nH]c3ccccc3c21 | 4.75 | – | – | – | – | – | –
C[n+]1c2ccc(Br)cc2cc2[nH]c3ccc(Br)cc3c21.[I-] | 0.049 | 0.026 | – | Inhibition | – | – | IC50 (MAC15A [9]): 6.04 µM
C[n+]1c2ccccc2c(Cl)c2[nH]c3ccc(Cl)cc3c21 | 7.62 | – | – | – | – | – | –
C[n+]1c2ccccc2cc2[n-]c3ccc([N+](=O)[O-])cc3c21 | 0.65 | 0.14 | 35.4 | Inhibition | 48.9 | 35.6 | –
C[n+]1c2ccccc2c(Cl)c2[nH]c3cc(Br)ccc3c21 | 7.18 | – | 23.1 | – | – | – | –
c1ccc2nc3c(cc2c1)[nH]c1ccccc13 [QUINDOLINE] | > 100 | – | – | – | – | – | inhibition [4]: No inhibition
